# Source: PubChem
# SUMO1 PPI mod = SUMO1-SIM interaction modulation; P63165; inhibition, % at 20 µM; SUMO1 binding to a labelled peptide, TR-FRET, 1 h; 0.33% of 360,000 active; in the data active means inhibition above about 37%
# SUMO HTRF inh = SUMOylation inhibition | HTRF SUMOylation assay, SAE1/SAE2 + UBC9, in vitro | inhibition, % at 35 µM | 0.36% of 290,000 active | AID 2006; in the data active means inhibition above about 50%, passing the limit was not always enough
# Scp1 inh = inhibitors of human Scp-1 phosphatase; Q9GZU7; 0.88% of 340,000 active; Recombinant Scp1, phosphopeptide, malachite green phosphate absorbance; AID 493091; inhibition, % at 20 µM;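 active means inhibition above about 50% at 20 µM, limit read from the data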;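 further: plate controls were DMSO wells with enzyme for no effect and wells lacking enzyme for full effect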
#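 System: truncated SCP-1 phosphatase (76-261aa); medium: Tris acetate buffer pH 5.5 with MgCl2 and Tween-20; incubation: 45 min room-temperature reaction, 5 min colour, 30 min stabiliser; compound: single 20 µM dose, 1% DMSO; reagent: Phosphorylated 17-residue peptide substrate; read-out: % inhibition at 20 µM; technique: colorimetric free-phosphate detection, absorbance 630 nm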
# DNMT1 block = inhibitors of human DNMT1. DNMT1 molecular beacon, Hinp1I cleavage, fluorescence. inhibition (reported as % activation of signal), % at 10 µM. 0.83% of 360,000 active; in the data active means inhibition above about 50%
# LMPTP inh = LMPTP (human) inhibition; 0.22% of 360,000 active; inhibition, % at 20 µM; recombinant LMPTP-A, OMFP fluorogenic substrate, fluorescence intensity; P24666;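 active means compounds that cut the enzyme signal by at least half of the control window in the single-dose screen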;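 further: plate controls were DMSO wells with enzyme plus substrate for no effect and substrate without enzyme for full effect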
#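 material = LMPTP-A | quantity = 0.625 nM enzyme | reagent = OMFP substrate, 400 µM final | buffer or medium = Bis-Tris pH 6.0, DTT, detergent | detection = endpoint fluorescence intensity from OMFP dephosphorylation | dosing = single 20 µM dose | read-out basis = % inhibition relative to no-enzyme and uninhibited control wells | control set = no-enzyme and uninhibited controls | timing = 50 min at room temperature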
# STEP inh = blocks human striatal-enriched tyrosine phosphatase; 0.25% of 360,000 active; inhibition, % at 20 µM; AID 588621; P54829; recombinant STEP, OMFP fluorogenic substrate, fluorescence;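 active means inhibition at 20 µM, scaled per plate between control wells, above about 37%, limit read from the data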;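 further: 0% = DMSO with enzyme and substrate and 100% = substrate only without enzyme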
# Target sequence (P54829 whole entry, looked up): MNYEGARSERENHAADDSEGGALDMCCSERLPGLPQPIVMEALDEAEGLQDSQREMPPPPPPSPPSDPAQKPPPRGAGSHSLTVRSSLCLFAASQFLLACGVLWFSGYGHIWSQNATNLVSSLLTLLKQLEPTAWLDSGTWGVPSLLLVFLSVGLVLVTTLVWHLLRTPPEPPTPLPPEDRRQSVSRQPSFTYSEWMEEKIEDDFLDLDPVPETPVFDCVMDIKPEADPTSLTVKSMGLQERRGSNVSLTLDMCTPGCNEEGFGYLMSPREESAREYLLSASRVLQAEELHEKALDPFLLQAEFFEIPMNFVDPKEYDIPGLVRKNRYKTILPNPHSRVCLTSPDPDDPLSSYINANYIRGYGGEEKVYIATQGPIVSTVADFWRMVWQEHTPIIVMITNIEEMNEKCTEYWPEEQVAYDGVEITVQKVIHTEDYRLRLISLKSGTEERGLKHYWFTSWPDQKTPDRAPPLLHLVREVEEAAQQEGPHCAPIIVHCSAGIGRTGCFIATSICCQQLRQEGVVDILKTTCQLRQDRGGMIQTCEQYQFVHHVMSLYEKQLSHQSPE
#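 Also added – OMFP at 25 µM · Test system – STEP tyrosine phosphatase · Technique – FITC-channel fluorescence of OMFP product · Schedule – 20 min at room temperature, dark · Evaluation – control-normalized % inhibition with plate pattern correction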
# Starred values were filed as active, the others as inactive; i = inactive; . = not tested or not shown; + = active, no number. Only some compounds are listed: those with a hit (about 1.9% of all), similar ones and a draw of the others.
SMILES,SUMO1 PPI mod,SUMO HTRF inh,Scp1 inh,DNMT1 block,LMPTP inh,STEP inh
COCCCNc1c2c3c(cccc3[nH]c1=O)C(=O)c1ccccc1-2,-173,7,-2,+,-30,i
CC1OC2CC(=O)OC2C2=C1C(=O)c1c(O)cccc1C2=O (stereo not drawn),3,.,.,75*,18,9
Cc1cc(OCCN2CCC(Cc3ccccc3)CC2)ccc1[N+](=O)[O-],-7,8,0,-7,1,1
CCN1CCN(Cc2c(O)ccc3c2O/C(=C\c2ccccc2)C3=O)CC1,-12,27,9,4,2,0
O=C(CSc1nncs1)NC(=O)NCc1ccco1,-1,24,-6,-3,0,-2
Nc1c2ccccc2nc2ccccc12,-31,13,-2,76*,19,0
COC(=O)N1CCC2CC1c1c(Cl)cccc12 (stereo not drawn),4,.,.,-1,-2,-3
COc1ccccc1C(=O)N/N=C(\C)c1ccc(NC(=O)Cc2ccccc2)cc1,44*,9,1,-4,-2,1
CC1CCCN(C(=O)COC(=O)C2=COCCO2)C1 (stereo not drawn),4,.,-15,1,-2,-2
CN(C)CCn1c(=O)n(Cc2ccco2)c(=O)c2c3c(sc21)CCCCC3,13,-11,-4,-2,0,4
CCc1ccc(C)[n+](CC(=O)c2cccs2)c1,-11,17,-11,1,0,-1
C=CCn1c(N)c(C(=O)Nc2ccccc2)c2nc3ccccc3nc21,13,91*,-10,-17,3,-2
COc1cccc(/C=N/NC(=O)c2cc3cc([N+](=O)[O-])ccc3s2)c1O,0,-4,45,99*,88*,97*
COc1cc(CNC(=O)c2cc(-c3cc(OC)ccc3Cl)n[nH]2)cc(OC)c1,3,.,.,5,-1,1
Fc1ccccc1NC(=S)Nc1cccc2cnccc12,7,98*,-6,-2,4,4
Cc1ccc(C)n1Cc1ccc(C(=O)O)cc1,23,6,114*,106*,21,93*
COc1ccc(Cl)cc1C(=O)Nc1cccc(-c2ccc3nncn3n2)c1,47*,51*,42,17,40,61*
CC12CCC(C(=O)OC3CCCCC3)(OC1=O)C2(C)C (stereo not drawn),9,20,-9,-3,-1,-5
Fc1ccccc1NC(=S)N1CCOCC1,3,4,-4,4,0,3
O=C1NC(=Nc2ccccc2)S/C1=C\C=C\c1ccco1,26,48,-2,93*,15,2
Cc1cccc(Nc2cc(C)c3c(O)cccc3n2)c1C,-4,-25,-12,-29,69*,5
CCCCCOc1ccc(/C=c2\sc3nc(=O)c(-c4ccccc4)nn3c2=O)cc1OC,6,20,2,5,2,1
Cc1ccc(S(=O)(=O)Nc2cc(C)c(O)cc2C)cc1,3,-3,-1,5,1,-1
CC1=NN(c2ccc(C)c(C)c2)C(=O)/C1=C/c1ccc2c(c1)n(C)c(=O)n2C,11,85*,-1,-12,-1,1
O=C(CCC(=O)Nc1cccc(C(F)(F)F)c1)NCC1CCCO1 (stereo not drawn),2,8,0,1,-2,1
SMILES,SUMO1 PPI mod,SUMO HTRF inh,Scp1 inh,DNMT1 block,LMPTP inh,STEP inh
Cc1ccc2oc(=O)c3cc(C(=O)NCCN4CCN(C)CC4)sc3c2c1,-18,2,-4,6,-4,1
COc1ccc(S(=O)(=O)N2CCC(C(=O)NCc3cccnc3)CC2)cc1Cl,1,-9,-10,-1,-1,-4
CCN(CC)CCOC(=O)c1ccc(N/C=C(/C#N)c2nc(-c3cc4ccccc4oc3=O)cs2)cc1,-63,55*,-5,50*,30,52*
O=C1OC(c2ccc(F)cc2)=C/C1=C\c1ccc([N+](=O)[O-])o1,.,52*,.,.,.,.
Cc1cc(C)cc(NC(=O)C(OC(=O)c2sccc2C)c2ccccc2)c1 (stereo not drawn),4,-26,-12,-7,3,-1
COc1ccc(N=C2NC(=O)/C(=C/C=C/c3ccccc3)S2)cc1,2,28,-4,16,-2,-4
